# From PubChem BioAssay
# Most compounds without a hit are left out; they make up all but 4% or so of the library.
# Hsp70 act: Hsp70 transcriptional activation, primary screen | HeLa Hsp70 promoter luciferase reporter, luminescence; scaled: vehicle 0, proteasome-inhibitor control 100% | activation, % at 10 µM | 200,000 tested, 0.04% active;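 active means activation above the mean across all tested compounds plus 3 SD, cutoff set per campaign, cut at about 5.5% in these data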;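 further: 100% = MG132 at 30 µM as the positive control and 0% = DMSO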
# Mdm2 ligase inh: blocks human Mdm2 ubiquitin ligase activity; cell-based MDM2 ubiquitination luciferase reporter, 2 h; 0 = plate control, 100 = twice control, blank-subtracted; signal enhancement, % at 5 µM; 210,000 tested, 0.11% active; AID 1230;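 active means signal enhancement of 30% or more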;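 further: luminescence tracks abundance of the self-degrading MDM2-luciferase fusion protein; higher signal means inhibition of MDM2 E3 ligase activity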
#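 test system = mammalian cells stably expressing self-ubiquitinating, self-degrading MDM2 E3–luciferase fusion | quantity = 2000 cells/well | incubation = cell settling 4 h, compound treatment 2 h, both 37 °C | signal = luminescence with SteadyLite reagent, 15 min at room temperature | evaluation = % enhancement relative to plate controls after blank subtraction | benchmarks = plate controls and plate blanks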
# S1P3 antag-1: blocks the human S1P3 receptor. 170,000 tested, 0.27% active. AID 485. inhibition, % at 4.98 µM. CHO S1P3 NFAT-BLA reporter, FRET fluorescence, antagonist mode. Q99500;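 active means inhibition above the plate cutoff, the mean inhibition of test wells on that plate plus 3 SD, cut at about 28% in these data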;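 further: cells challenged with S1P at its EC80 of 0.8 µM; blue over green emission ratio from cleaved BLA substrate after 4 h stimulation; 0% = S1P-stimulated wells and 100% = unstimulated DMSO-only wells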
# Target sequence (Q99500 whole entry, looked up): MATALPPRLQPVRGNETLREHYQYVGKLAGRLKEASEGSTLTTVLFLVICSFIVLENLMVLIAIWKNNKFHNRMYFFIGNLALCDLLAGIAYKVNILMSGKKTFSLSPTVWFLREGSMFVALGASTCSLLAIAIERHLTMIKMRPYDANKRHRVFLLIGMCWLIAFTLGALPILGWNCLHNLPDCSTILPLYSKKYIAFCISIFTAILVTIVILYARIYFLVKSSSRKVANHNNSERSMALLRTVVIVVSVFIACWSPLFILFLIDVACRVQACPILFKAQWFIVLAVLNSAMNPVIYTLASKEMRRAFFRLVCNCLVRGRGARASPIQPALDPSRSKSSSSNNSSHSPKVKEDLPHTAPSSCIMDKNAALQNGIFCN
# CHOP inhibitor: blocks CHOP induction under ER stress. CHO-K1 CHOP-promoter luciferase, tunicamycin-induced, 15-18 h. inhibition, % at 10 µM. 220,000 tested, 3.8% active;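 active means compounds that reduced the stress-induced luciferase reporter signal by more than about 70% of percent inhibition, limit read from the data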;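 further: 0% = tunicamycin plus vehicle and 100% = wells without tunicamycin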
# S1P3 antag-2: human S1P3 receptor antagonism, confirmation. shares compounds with S1P3 antag-1. inhibition, % at 4.98 µM. CHO S1P3 NFAT-BLA reporter, FRET, antagonist mode. 240 tested, 30% active;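 active means inhibition above the hit threshold that was computed for the earlier primary screen, cut at about 30% in these data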;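 further: 0% = S1P-stimulated wells and 100% = unstimulated DMSO-only wells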
# An asterisk follows results filed as active; . = no result shown; ! = not active in a repeat.
SMILES,Hsp70 act,Mdm2 ligase inh,S1P3 antag-1,CHOP inhibitor,S1P3 antag-2
COc1ccc(OCC(=O)Nc2nc3ccccc3[nH]2)cc1,0,-8,.,-27,.
NC(=O)c1ccsc1NC(=O)COC(=O)c1ccccc1NCc1ccco1,0,-19,-28,96*,.
Cc1cccc(NC(=S)NCc2ccc3c(c2)cc(C)n3C)c1C,0,-7,-20,12,.
CCCCCCCCCn1ccc(=N)cc1,.,-51,30*,76*,3
COc1ccccc1C(=O)NNC(=S)NC(=O)c1sc2ccccc2c1Cl,0,-3,-5,80*,.
O=C(Nc1ccc(Cl)cc1)Nc1cccc2nsnc12,.,.,29*,73*,16
Cc1cc(C(F)(F)F)n(-c2nc(C(=O)Nc3ccccc3Oc3ccccc3)cs2)n1,0,-7,.,8,.
CC(C)=CCC/C(C)=C/CCC(C)NCCN1CCNCC1 (configuration not stated),0,-8,-13,95*,.
O=C(CSc1nnnn1-c1ccccc1)Nc1ccc(N2CCOCC2)c(Cl)c1,1,1,20,34,.
COc1cc(/C=C2\SC(=O)N(c3ccc(O)cc3)C2=O)cc(OC)c1OC,.,-1,31*,18,-1
CC(C)CNC(=O)c1cccc(NC(=O)Cc2ccc(Br)cc2)c1,0,-7,30*,33,-14
O=C(COc1ccccc1)NC(=S)Nc1ccc2c3c(cccc13)CC2,0,-7,.,5,.
O=C(/C=C/c1ccc([N+](=O)[O-])cc1)OCC(=O)N1c2ccccc2Sc2ccccc21,0,0,-12,-26,.
Cc1cc2oc(=O)cc(CN3CCN(Cc4ccccc4)CC3)c2cc1Cl,0,-13,-14,-15,.
COc1ccc(C(=O)NC(Nc2ccc(C)cc2)C(Cl)(Cl)Cl)cc1 (configuration not stated),0,-10,44*,57,58*
Cc1ccccc1C(=O)O/N=C(\N)c1ccncc1,0,-15,-13,3,.
CC(=O)c1cccc(NC(=O)C(C)N(C)CC(=O)Nc2ccc(Cl)cc2)c1 (configuration not stated),.,-8,-5,9,.
CNc1nc2cc([N+](=O)[O-])c([N+](=O)[O-])cc2nc1NC,0,-16,54*,75*,34*
Cc1ccc(Nc2nc(-c3cccnc3)nc3ccccc23)cc1,.,2,35*,8,14
COc1ccc(OC)c(Nc2ccc(Nc3cc(OC)ccc3OC)nn2)c1,0,-11,31*,19,13
COc1cc2c(cc1OC)C1=CC(=O)C(=O)N1C(C)(C)C2,0,-6,7,6,.
COc1ccccc1-c1nn2c(=O)cc(C)nc2s1,0,-3,.,-25,.
CC(=O)c1ccc(NC(=O)C2CCCN(S(=O)(=O)c3c(C)[nH]c(=O)[nH]c3=O)C2)cc1 (configuration not stated),0,-3,-23,12,.
O=C(c1ccc(-c2ccccc2)cc1)N1CCN(c2ccccn2)CC1,0,-2,-7,4,.
COc1ccc(CCNc2ncnc3sccc23)cc1OC,1,-13,49*,70*,23
SMILES,Hsp70 act,Mdm2 ligase inh,S1P3 antag-1,CHOP inhibitor,S1P3 antag-2
COc1cc(/C=N/NC(=O)COc2ccccc2C)ccc1OC(=O)c1cccs1,0,-6,.,-2,.
CCOCCCNC(=O)COC(=O)/C=C/c1ccc(S(=O)(=O)N2CCc3ccccc32)cc1,0,-15,1,-20,.
CC(C)(C)c1ccc(CNc2ccc([N+](=O)[O-])cn2)cc1,0,0,30*,87*,15
Cc1ccc(NC(=O)C(OC(=O)c2ccccc2Cl)c2ccccc2)cc1Cl (configuration not stated),0,8,29*,11,40*
COc1ccc(NS(=O)(=O)c2cccc(NC(=O)c3ccc(Cl)nc3)c2)cc1,0,-23,33*,46,11
NNC(=O)CCCCCCCCCCOCCCCO,.,-20,0,9,.
CCCCNC(=O)CSc1nc2ccccc2n1S(=O)(=O)c1ccc(Cl)cc1,0,-15,-5,75*,.
COc1ccc(NC(NC(=O)c2ccc(OC)cc2)C(Cl)(Cl)Cl)cc1 (configuration not stated),0,-20,.,27,.
CCS(=O)(=O)c1ccc2oc(SCC(=O)NC3CCCC(C)C3C)nc2c1 (configuration not stated),0,-2,.,14,.
Cc1nc(-c2cccc(NS(=O)(=O)c3ccccc3)c2)cs1,0,-18,.,10,.
c1ccc(CCNc2ncnc3ccccc23)cc1,0,-31,44*,61,33*
O=C(NCc1ccco1)C(=S)N1CCCCC1,0,-4,28*,17,-10
CCN(CC)C(=O)C(=O)c1cccn1-c1cccc(OC)c1C#N,0,-3,-6,23,.
CCSc1nc2c(c(=O)[nH]c(=O)n2C)n1CC(O)COc1ccccc1 (configuration not stated),0,-4,-7,-14,.
Cc1ccccc1CNC(=O)c1ccccc1,0,0,.,20,.
CN1/C(=C\C=Nc2cc(S(=O)(=O)N3CCOCC3)ccc2N2CCOCC2)C(C)(C)c2ccccc21,-1,-8,-3,14,.
C=CCn1c(O)c(C=Nc2ccc(CN3CCCCC3)cc2)c(=O)[nH]c1=S,.,1,42*,21,-6
CCCCNC(=O)COC(=O)c1c2c(nc3ccccc13)/C(=C/c1cccs1)CC2,0,-3,37*,47,25
O=C(Nc1ccc(Br)cc1)C(c1ccccc1)c1ccccc1,0,-2,57*,83*,69*
C/C(=N\NC(=O)c1cc(-c2ccncc2)nc2ccccc12)c1ccc(OC(F)F)cc1,0,-13,-8,16,.
Cc1cccc(Nc2sc(C(=O)c3cc4cc(Cl)ccc4o3)c(N)c2C#N)c1,.,-27,28*,-12,2
CC(C)CSc1nc2c(c(=O)[nH]c(=O)n2C)n1CC(O)COc1cccc2ccccc12 (configuration not stated),0,-11,-11,80*,.
c1ccc2c(c1)OCC(CNc1ncnc3sccc13)O2 (configuration not stated),0,-39,43*,79*,26
CCCCNC(=O)C1CCC(CNc2nc(=S)[nH]c3ccccc23)CC1 (configuration not stated),0,-5,-19,23,.
CCc1nc2c(cnn2-c2ccc(F)cc2)c(=O)n1-c1ccc(N2CCC(C)CC2)cc1,0,-13,.,79*,.
Cc1ccc(NC(=O)C(c2ccccc2)C2CCCC2)cc1 (configuration not stated),0,-4,60*,52,70*
S=c1[nH]ccn1-c1ccccc1Cl,.,-15,73*!,23,-13
O=C(CSc1nc2cc(Cl)ccc2o1)c1cccs1,0,-6,5,28,.
